Article PMC2494688 (Diabetes, 2008)

Columns and labels:
human GPR40 = human GPR40 (Homo sapiens, UniProt O14842); type: cell-based; settings: CHO cells, in words
Method in brief: (§1)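 GPR40 stably expressed in CHO cells carrying NFAT β-lactamase, seeded 1 day before. Test compound in DMSO, diluted in assay buffer, added as a 5× solution. Calcium signal read on FLIPR from 10 s before addition. EC50 taken from concentration–response curves.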

mouse GPR40 = mouse GPR40 (Mus musculus, UniProt Q76JU9); type: cell-based; settings: CHO cells, in words
mouse GPR40, sequence (Q76JU9 whole entry): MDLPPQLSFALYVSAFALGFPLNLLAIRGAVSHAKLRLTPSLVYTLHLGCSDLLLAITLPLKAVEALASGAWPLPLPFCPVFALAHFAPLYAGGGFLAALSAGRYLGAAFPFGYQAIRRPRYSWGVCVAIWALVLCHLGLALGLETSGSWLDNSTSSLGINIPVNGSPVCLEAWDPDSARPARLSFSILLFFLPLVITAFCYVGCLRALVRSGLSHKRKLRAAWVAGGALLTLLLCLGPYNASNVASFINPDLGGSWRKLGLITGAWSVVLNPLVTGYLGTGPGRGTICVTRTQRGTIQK
Method in brief: as §1

[1] = test system: islets from wild-type mice; experiment: Static GDIS assay, 1-h incubation, wild-type islets; type: cell-based, mouse; settings: 200 μmol/l, 16 mmol/l glucose, n = 6
Method in brief: (§2)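 Islets isolated by collagenase digestion and Ficoll gradient, cultured overnight in RPMI-1640 with 11 mmol/l glucose. Preincubated 30 min in KRB (0.2% BSA) with 2 mmol/l glucose. One islet/well incubated 60 min at 2 or 16 mmol/l glucose, ± 200 μmol/l oleate or palmitate or 10 μmol/l test compound; DMSO vehicle. Insulin by ultrasensitive rat insulin ELISA. Two experiments, six replicates in total. Wild-type islets also tested across a compound concentration series at 16 mmol/l glucose (three experiments).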

[2] = test system: islets from GPR40−/− mice; experiment: Static GDIS assay, 1-h incubation, GPR40−/− islets; type: cell-based, mouse; settings: 200 μmol/l, 16 mmol/l glucose, n = 6, P > 0.05
Method in brief: as §2

wild-type C57BL/6 mice = experiment: IPGTT in wild-type lean mice; type: in vivo, mouse; settings: 0.0025 mg/kg, positive control
Method in brief: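 Lean male C57BL/6N mice fasted 5–6 h, dosed orally with compound (1–100 mg/kg) or 0.25% methylcellulose vehicle (10 ml/kg) 60 min before 2 g/kg i.p. dextrose. Tail glucose sampled to 60 min. Percent inhibition derived from the 0–60 min AUC minus the vehicle/water group AUC. Plasma compound measured by LC-MS/MS at 60 min of IPGTT (2 h post-dose).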

human GPR40, sequence (O14842 whole entry): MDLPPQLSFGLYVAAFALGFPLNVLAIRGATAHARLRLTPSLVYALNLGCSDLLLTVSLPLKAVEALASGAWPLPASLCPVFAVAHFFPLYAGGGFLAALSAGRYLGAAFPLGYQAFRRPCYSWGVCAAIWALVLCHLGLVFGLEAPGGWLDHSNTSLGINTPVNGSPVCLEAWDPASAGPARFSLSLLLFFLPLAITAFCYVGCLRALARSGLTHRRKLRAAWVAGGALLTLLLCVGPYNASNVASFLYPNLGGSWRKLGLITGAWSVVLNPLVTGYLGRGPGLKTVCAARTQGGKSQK

Q: What does the source list for `CCCC(=O)O` [butyric C4:0]?
A: Activation of human GPR40 receptor (human GPR40): minimal activation; Activation of mouse GPR40 receptor (mouse GPR40): minimal activation

Q: How did the “Promotion of glucose-dependent insulin secretion” value (shortened to “Promotion”) [1] turn out when `CCCCCCCC/C=C\CCCCCCCC(=O)O` [oleic C18:1, oleic acid] was run?
A: 1.9 ± 0.4 fold

Q: What about the “Promotion” value [2] of the same molecule?
A: 1.2 ± 0.3 fold

Q: With `CCCCCCCCCCCCCCCC(=O)O` [palmitate, palmitic acid] as the molecule, how does the “Promotion” value [1] read?
A: 2.4 ± 0.3 fold

Q: What about the “Promotion” value [2] of the same molecule?
A: 1.8 ± 0.5 fold

Q: What does the source list for `CCCCC(=O)O` [pentanoic C5:0, pentanoic acid]?
A: Activation of human GPR40 receptor (human GPR40): minimal activation; Activation of mouse GPR40 receptor (mouse GPR40): minimal activation

Q: With `CCC(=O)O` [propionic C3:0] as the molecule, how does the “Activation of human GPR40 receptor” value (human GPR40) read?
A: minimal activation

Q: And the “Activation of mouse GPR40 receptor” value (mouse GPR40)?
A: minimal activation

Q: “exendin-4: glucagon-like peptide 1 mimetic, positive control” was tested. Which “Effect on glucose excursion during IPGTT” value (wild-type C57BL/6 mice) did it give?
A: completely prevented any glucose excursion
